Experimental data from paper PMC2889768 (Diabetes, 2010).
Read-outs that look alike come from different tables or passages of the source. Blank lines part the entries; values can stand above or below the molecule they belong to.

Legend:
[1] = target: NCX1.11 (Homo sapiens, UniProt P32418, INS637ALLLNEL); experiment: excised inside-out patch-clamp, recombinant forward-mode; format: biochemical; details: 5 μmol/l; n = 8
How it was run: (§1)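 Excised inside-out patches at 22 ± 1°C from tsA201 cells 24–72 h after calcium-phosphate cotransfection with human NCX1 splice-variant cDNA plus GFP. Patch held at 0 mV. Forward-mode current elicited by raising Ca2+c […]. Peak is the maximal current after activation, late current is at 1 min, total current is the AUC. Concentration-response fitted with the Hill equation. DMSO 0.1% final.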

[2] = test system: mouse α-cells; experiment: membrane capacitance, depolarization-induced exocytosis in mouse α-cells; format: cell-based; details: 1 μmol/l
How it was run: (§2)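 Islets dispersed 2 h post-isolation with 0.0025% trypsin in Ca2+-free buffer and plated on poly-D-lysine coverslips. Mouse cells cultured in medium 199, human cells in DMEM, both with 5.6 mmol/l glucose. Cells exposed to 1 μmol/l test compound for at least 5 min. Exocytosis elicited by 10 × 500-ms depolarisations (1 Hz) from −70 to 0 mV. Total is the summed capacitance increase, normalised as fF/pF. β- and α-cells identified post hoc by insulin or glucagon immunostaining.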

[3] = target: NCX1.1 (Homo sapiens, UniProt P32418); experiment: excised inside-out patch-clamp, recombinant forward-mode; format: biochemical
[4] = test system: β-cells; experiment: membrane capacitance, calcium infusion experiments; format: cell-based; details: 1 μmol/l; infusion of 200 nmol/l free Ca2+
How it was run: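 Whole-cell capacitance in dispersed islet cells with pipette Ca2+ buffered to 200 nmol/l free with EGTA, so Ca2+ is infused directly. Recorded with or without 1 μmol/l test compound, applied for at least 5 min. β-cells identified post hoc by insulin immunostaining.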

[5] = test system: human β-cells; experiment: membrane capacitance, depolarization-induced exocytosis in human β-cells; format: cell-based; details: 1 μmol/l; train of 10 depolarizations; n = 4; control 13.01 ± 5.64
How it was run: as §2

[6] = test system: cardiac L-type calcium channel; details: read-out: IC50s, cardiac L-type calcium channel; cited from earlier work
[7] = test system: β-cell L-type calcium channels; format: cell-based, human; details: 1 μmol/l
[8] = test system: mouse islets; experiment: glucose-stimulated insulin secretion, mouse islet perifusion; format: cell-based; details: 1 μmol/l
How it was run: (§3)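 Islets (BALB/c mouse, or human from three donors) preincubated 2 h at 37°C in low-glucose KRB (2.8 mmol/l glucose, 24 NaHCO3, 0.5% BSA, pH 7.4) ± 1 μmol/l test compound, with a solution change at 1 h. Groups of 25 islets perifused at 0.25 ml/min and 37°C: 10 min at 2.8 mmol/l, then 40 min at 11.1 mmol/l glucose. Fractions every 2 min; insulin by ELISA, as ng/ml per 25 islets or 11.1/2.8 fold change.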

[9] = test system: β-cell L-type calcium channels; format: cell-based, mouse; details: 1 μmol/l; n = 7
[10] = test system: human islets; experiment: glucose-stimulated insulin secretion, human islet perifusion; format: cell-based; details: 1 μmol/l
How it was run: as §3

[11] = test system: mouse β-cells; experiment: membrane capacitance, depolarization-induced exocytosis in mouse β-cells; format: cell-based; details: 1 μmol/l; train of 10 depolarizations; n = 6; control 36.04 ± 4.87
How it was run: as §2

[12] = target: NCX1.4 (Rattus norvegicus, UniProt Q01728); experiment: excised inside-out patch-clamp, recombinant forward-mode; format: biochemical; details: 5 μmol/l; exon B replaced with A in rat NCX1.3
[13] = intraperitoneal glucose tolerance tests in mice; format: in vivo; details: preliminary, data not shown
[14] = target: NCX1.7 (Homo sapiens, UniProt P32418); experiment: excised inside-out patch-clamp, recombinant forward-mode; format: biochemical
How it was run: as §1

[15] = target: NCX1.3 (Homo sapiens, UniProt P32418); experiment: as above; format: biochemical
How it was run: as §1

[16] = test system: mouse islets; experiment: Fura-2 calcium imaging of mouse islets; format: cell-based

reduction in total current, FM NCX1.11 [1]: 64.3 ± 2.92% | inhibition of total FM NCX1.1 activity ([3]; 5 μmol/l): failed to inhibit | IC50 ([3]; read-out: IC50, inhibition of total FM NCX1.1 activity, cardiac splice variant, total current (AUC), tsA201 cells): 43 µM | inhibition of recombinant β-cell NCX1.7 FM current ([14]; 1 μmol/l): ~25% | reduction in total FM NCX1.7 activity ([14]; 5 μmol/l, n = 10): 65.57 ± 3.20% | IC50 ([14]; read-out: IC50, FM late current NCX1.7, late current, 1 min postactivation): 1.72 ± 0.09 µM | IC50 ([14]; read-out: IC50, FM peak current NCX1.7, peak current): 4.71 ± 0.15 µM | inhibition of recombinant β-cell NCX1.3 FM current ([15]; 1 μmol/l): ~25% | reduction in total FM NCX1.3 activity ([15]; 5 μmol/l, n = 10): 69.45 ± 3.12% | IC50 ([15]; read-out: IC50, FM late current NCX1.3, late current, 1 min postactivation): 2.15 ± 0.26 µM | IC50 ([15]; read-out: IC50, FM peak current NCX1.3, peak current): 5.59 ± 0.28 µM
SMILES: N=C(N)SCCc1ccc(OCc2ccc([N+](=O)[O-])cc2)cc1 [KB-R7943]
depolarization-induced capacitance response, mouse α-cells [2]: did not significantly alter | rate at which the capacitance increased, presence vs absence of KB-R7943 [4]: not significantly different | total change in capacitance, human β-cells [5]: 100.20 ± 28.82 fF/pF | IC50 [6]: 3 to 7 µM | reduction in total Ba2+ current, human β-cells [7]: 29.54 ± 3.18% | insulin secretion, mouse islets ([8]; 2.8 mmol/l glucose): without effect | first- and second-phase insulin secretion, mouse islets ([8]; 11.1 mmol/l glucose): significantly enhanced | reduction in total Ba2+ current, mouse β-cells [9]: 32.66 ± 3.74% | insulin secretion, human islets ([10]; 2.8 mmol/l glucose): without effect | first- and second-phase insulin secretion, human islets ([10]; 11.1 mmol/l glucose): significantly enhanced | change in total capacitance, mouse β-cells [11]: 118.22 ± 33.48 fF/pF | FM KB-R7943 sensitivity of NCX1.4 [12]: dramatically decreased FM KB-R7943 sensitivity | blood glucose in intraperitoneal glucose tolerance test [13]: only showed a trend toward KB-R7943 lowering blood glucose | rate of calcium clearance after removal of the tolbutamide/KCl challenge ([16]; 1 μmol/l): significantly slowed | increase in Ca2+c when added concurrently with tolbutamide ([16]; 1 μmol/l KB-R7943 + 20 μmol/l tolbutamide, 2.8 mmol/l glucose, n = 9): 19.95 ± 6.92% | effect on Ca2+c levels when applied alone ([16]; 1 μmol/l, 2.8 mmol/l glucose): failed to significantly increase | increase to the peak Ca2+c response ([16]; 1 μmol/l, 11.1 mmol/l glucose challenge): 83.44 ± 18.27% | increase of average Ca2+c (AUC) ([16]; 1 μmol/l, 11.1 mmol/l glucose challenge, n = 9): 79.98 ± 8.73% | effect on Ca2+c levels in the presence of KCl ([16]; 1 μmol/l, 15 mmol/l KCl): significantly increases

SMILES: CCCCNC(=O)NS(=O)(=O)c1ccc(C)cc1 [tolbutamide, Tolbutamide]
increase in the 340/380 nm ratio (Ca2+c) ([16]; 20 μmol/l tolbutamide, 2.8 mmol/l glucose, n = 9): 0.45 ± 0.04 | decrease of elevation in Ca2+c upon a second tolbutamide challenge ([16]; 20 μmol/l tolbutamide, 2.8 mmol/l glucose, n = 11): 21.87 ± 4.58%
